Assay outcomes (PubChem)
The list is not random: actives were taken first. Their share in the collection is about 1.3%.
HKDC1 inhibitor = HKDC1 (human) hexokinase inhibition | Q2TB90 | recombinant HKDC1, G6PDH/diaphorase resazurin coupled fluorescence | inhibition, % at 20 µM | 340,000 tested, 0.16% active | AID 493160;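 active = inhibition above about 35% when tested at 20 µM, limit read from the data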
Target sequence (Q2TB90 whole entry, looked up): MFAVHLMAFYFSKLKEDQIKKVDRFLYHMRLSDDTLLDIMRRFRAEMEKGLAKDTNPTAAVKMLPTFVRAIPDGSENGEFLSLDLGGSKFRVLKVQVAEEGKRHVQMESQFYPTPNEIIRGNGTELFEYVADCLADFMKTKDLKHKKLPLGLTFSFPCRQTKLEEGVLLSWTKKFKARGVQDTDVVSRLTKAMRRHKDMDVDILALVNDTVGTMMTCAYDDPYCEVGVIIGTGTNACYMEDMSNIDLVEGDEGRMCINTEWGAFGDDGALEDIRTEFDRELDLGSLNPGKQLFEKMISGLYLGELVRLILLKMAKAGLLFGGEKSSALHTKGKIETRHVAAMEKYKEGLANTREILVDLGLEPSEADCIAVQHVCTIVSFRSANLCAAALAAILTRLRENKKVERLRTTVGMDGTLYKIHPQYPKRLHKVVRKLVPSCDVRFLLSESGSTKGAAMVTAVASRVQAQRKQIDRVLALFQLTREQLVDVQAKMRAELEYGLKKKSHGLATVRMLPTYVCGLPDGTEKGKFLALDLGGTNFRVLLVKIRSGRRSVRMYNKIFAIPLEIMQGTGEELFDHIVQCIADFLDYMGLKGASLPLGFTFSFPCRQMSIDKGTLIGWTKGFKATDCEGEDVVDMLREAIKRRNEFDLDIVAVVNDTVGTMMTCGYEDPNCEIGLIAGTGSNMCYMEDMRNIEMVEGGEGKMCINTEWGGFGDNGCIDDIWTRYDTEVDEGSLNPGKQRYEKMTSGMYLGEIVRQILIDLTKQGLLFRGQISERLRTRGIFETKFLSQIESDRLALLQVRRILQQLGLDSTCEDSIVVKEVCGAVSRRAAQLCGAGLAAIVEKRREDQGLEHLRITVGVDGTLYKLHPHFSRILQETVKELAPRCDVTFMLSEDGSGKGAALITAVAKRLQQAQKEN
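Incubation: 90 min at room temperature in dark / Material: recombinant HKDC1 (HK5) hexokinase enzyme, produced in-house / Quantity: enzyme 5 µg/mL final / Compound: one dose of 20 µM, 1% DMSO / Reagent: glucose and ATP substrates / Buffer or medium: Tris pH 8.0 buffer with MgCl2, Tween-20, BSA, BME / Technique: resorufin fluorescence at 613 nm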
Diaph inh CS = inhibits diaphorase or chemically oxidizes, flagging diaphorase assay artifacts. diaphorase resazurin-to-resorufin fluorescence, NADH, 16 min; bacterial (C. kluyveri) enzyme, not human. inhibition, % at 20 µM. 190,000 tested, 0.69% active. AID 1217;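 active = primary screen inhibition at 20 µM above a set limit, cut at about 50% in these data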
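Test system: Clostridium kluyveri diaphorase enzyme / Quantity: diaphorase at 0.14 U/mL in enzyme working solution / Incubation: 16-min room-temperature incubation before reading / Benchmarks: NADH-free wells as positive control, DMSO-only neutral wells / Signal: resorufin fluorescence 544/590 nm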
G6PDH counter = inhibits Leuconostoc G6PDH, flagging false hits in G6PDH-based assays; Purified L. mesenteroides G6PDH, diaphorase/resazurin coupled fluorescence, 45 min; inhibition, % at 5 µM; 200,000 tested, 0.12% active; in the data active = inhibition above about 50%
PfG6PD inh = PfG6PD (Plasmodium falciparum) enzyme inhibition; 350,000 tested, 0.78% active; inhibition, % at 20 µM; PfGluPho enzyme, NADPH resazurin-diaphorase fluorescence; AID 504690;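 active = inhibition reaching at least a set limit at 20 µM in the primary screen, cut at about 59% in these data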
A number is an active result; i = inactive; nt = no result shown.

SMILES | HKDC1 inhibitor | Diaph inh CS | G6PDH counter | PfG6PD inh
CCn1c(C)nc2cc(C(=O)NNC(=S)NC(=O)c3ccc(OC)cc3)ccc21 | i | 57.1 | i | i
C#CCOCCOCCOCCNc1nc(N2CCN(C(=O)[C@H](CCCCN)n3cc(CCCC)nn3)CC2)nc(N2CCN(C(=O)[C@H](Cc3ccc(O)cc3)n3cc(CCO)nn3)CC2)n1 | i | i | i | 76
CN1CCC(N(C)C(=O)CCc2nc3ccccc3n2-c2ccccc2)CC1 | i | 73.8 | i | i
COC(=O)CCC(=O)OC1(C)C(=O)C2=CN(Cc3ccc(OC)cc3)C(c3ccc(OC)cc3)=CC2=C(Br)C1=O (configuration not stated) | i | nt | nt | i
NC(=S)NC(c1ccccc1)c1ccncc1 (configuration not stated) | i | nt | nt | i
O=c1[nH]c2ccc(NS(=O)(=O)c3ccc4ccccc4c3)cc2[nH]1 | i | i | i | i
Cc1cccc(/C=N/Nc2cc(N3CCOCC3)nc(N3CCOCC3)n2)c1 | i | 72.1 | i | i
O=C(CC1SC(N2CCCC2)=NC1=O)Nc1ccc(C(=O)NCCOc2ccccc2F)cc1 (configuration not stated) | i | nt | nt | i
O=C(CNC(=O)N1CC(=O)Nc2ccccc21)NCc1cccc(Cl)c1 | i | nt | nt | i
O=S(=O)(Nc1ccccc1N1CCOCC1)c1ccc(F)c(Cl)c1 | i | nt | nt | i
COc1cccc2c(=O)c3cccc(N)c3[nH]c12 | i | 85.9 | i | i
O=C(Nc1sc2c(c1C(=O)O)CCC2)c1ccco1 | i | i | i | i
O=C(NNC(=S)NC(=O)C12CC3CC(CC(C3)C1)C2)c1ccncc1 | i | 50.9 | i | i
O=C1C(Nc2ccccc2)=C(N2CCCCC2)C(=O)c2ccccc21 | i | i | 57.2 | i
COc1ccc(CCNC(=O)CC2Nc3ccccc3NC2=O)cc1OC (configuration not stated) | i | 51.6 | i | i
COc1ccc(-c2cc3cc(F)ccc3cn2)cc1 | i | nt | nt | i
O=C(Cc1cccs1)N/N=C\c1ccc([N+](=O)[O-])s1 | i | i | i | i
COCCCN(CC(=O)Nc1ccc(F)cc1)S(=O)(=O)c1cccs1 | i | nt | nt | i
CC1CCN(C(=O)c2ccc3c(c2)C(=O)c2ccccc2-3)CC1 | nt | nt | nt | i
C=CCc1cccc2cc(C(=O)Nc3ccc(S(=O)(=O)Nc4nnc(CC)s4)cc3)c(=O)oc12 | i | 52 | i | i
CN(Cc1nc(Cc2ccccc2F)no1)Cc1cccc2ncccc12 | i | i | 51 | i
Cc1nn2c(=O)cc(CSCC(=O)Nc3ccccc3Cl)nc2s1 | i | nt | nt | i
O=C(CSc1nc2c(cnn2-c2ccc(F)cc2)c(=O)[nH]1)N1CCCc2ccccc21 | i | 63 | i | i
C[C@H](NS(=O)(=O)c1ccc(Cl)cc1)C(=O)OCC(=O)Nc1cc(S(=O)(=O)N2CCOCC2)ccc1Cl | i | nt | nt | i
CCOC(=O)C1CCCN(C(=O)CCc2nc3sc4c(c3c(=O)[nH]2)CCCC4)C1 (configuration not stated) | i | nt | nt | i
SMILES | HKDC1 inhibitor | Diaph inh CS | G6PDH counter | PfG6PD inh
CCN(CC(=O)Nc1ccc(OC)cc1)C(=O)Cc1coc2cc(C)c(C)cc12 | i | nt | nt | i
Cc1cc(C)cc(N=Cc2ccc([N+](=O)[O-])s2)c1 | i | i | i | 62
Cc1cccc(/C=N/NC(=O)C(C)Nc2cccc3ccccc23)n1 (configuration not stated) | i | i | 50.0 | i
COc1cc2ccccc2cc1C(=O)OCc1nc2ccsc2c(=O)[nH]1 | i | nt | nt | i
Nc1ccc2c(c1)Nc1ccccc1CC2 | i | 61.5 | i | i
c1coc(-c2nc(-c3ccco3)c(-c3ccco3)nc2-c2ccco2)c1 | 68.3 | 94.1 | i | i
Cc1oc2c(c1C(=O)N1CCC(C)CC1)C(=O)c1ccccc1C2=O | i | i | 56 | i
CCOC(=O)C1CCN(S(=O)(=O)Cc2ccccc2)CC1 | i | i | 50.7 | i
O=C1CCSc2c1ccc1ccccc21 | i | nt | nt | i
O=C(CSc1ccccn1)NC1CCCc2c1cnn2-c1ccccc1F (configuration not stated) | nt | nt | nt | i
COc1ccc2c(c1)[C@H]1[C@H](CO2)[C@H](c2ccccc2)[C@]2(C)C(=O)N(Cc3ccc(C)cc3)CC(=O)N12 | i | nt | nt | i
COc1ccc(C(=O)NC(=S)NNC(=O)c2cnccn2)cc1 | i | 64.6 | i | i
COc1ccc2nc(-c3ccco3)c(-c3ccco3)nc2c1 | i | 78.4 | i | i
O=C(Nc1ccccc1)c1nc2ccccc2s1 | i | i | i | i
CCOc1ccc(NS(=O)(=O)c2ccc(Cl)c(N=Nc3c(O)[nH]c(=S)[nH]c3=O)c2)cc1Br | nt | nt | nt | i
O=C(COc1ccccc1C(=O)N/N=C\c1ccc(O)c(O)c1)N/N=C/c1ccc(O)c(O)c1 | i | 69.8 | i | i
CC(C)CC1C(=O)N(Cc2cn(Cc3ccco3)nn2)CCS(=O)(=O)N1Cc1ccc(-c2ccncc2)cc1 (configuration not stated) | nt | nt | nt | i
Oc1cccc(C=NCc2ccccc2)c1O | i | 62 | 60 | i
Cc1ccc(Nc2nnc(SCc3cc(=O)n4ccsc4n3)s2)c(C)c1 | i | i | i | i
Nc1nc(=S)[nH]c2c1C1(CCCCC1)Cc1ccccc1-2 | i | 53.2 | i | i
NC1=CC(=O)c2cccc3cccc1c23 | nt | 63.0 | i | nt
CCOCCCn1c(=S)[nH]c2cc(C(=O)NC3CCCC(C)C3C)ccc2c1=O (configuration not stated) | i | nt | nt | i
Cc1ccc(N=Nc2c(N)[nH]n3c(=O)cc(-c4ccccc4)nc23)cc1 | i | 62 | i | i
COc1ccc(C(=O)N/N=C/c2cc3ccccc3[nH]c2=S)cc1 | i | 54.8 | i | i
CCCCCCn1c(=O)n2n(c1=O)[C@@H]1CN(S(=O)(=O)c3ccc(C)cc3)C[C@]1(O)[C@@H](OC(=O)NC1CC1)C2 | nt | nt | nt | i
SMILES | HKDC1 inhibitor | Diaph inh CS | G6PDH counter | PfG6PD inh
Cn1c(=O)[nH]c(=O)c2c1nc(N1CCNCC1)n2Cc1ccccc1 | i | nt | nt | i
CC(=O)c1cc(C)c(OC(=O)c2ccccc2)c(C)c1 | i | nt | nt | i
CCOc1ccc(OCCC(=O)N(CC)CC(=O)NCc2cccs2)cc1 | i | nt | nt | i
COCc1cc(=O)n2[nH]c(C)cc2n1 | i | i | i | i
Fc1ccc(-[n+]2nc(Nc3ccccc3)sc2-c2c(Cl)cccc2Cl)cc1 | i | nt | nt | 63.7
O=[N+]([O-])c1cccnc1-n1cnc2ccccc21 | i | i | i | i
COc1ccccc1/C=N/Nc1cc(N(C)C)nc(N(C)C)n1 | i | 52.9 | i | i
Cn1c(CNc2ccccc2O)nc2ccccc21 | i | i | 60.7 | i
O=C(c1c[nH]c(C(=O)C(Cl)(Cl)Cl)c1)c1ccc(F)cc1Cl | i | 60 | i | i
CC(=O)Oc1c(C)c2c3c(c1OC(C)=O)[C@@H](C)CC[C@@H]3[C@@H](C)C[C@H]2C=C(C)C | i | nt | nt | i
Cc1cc(=O)n2nc(N3CCCC(C(=O)NCCCN4C(C)CCCC4C)C3)sc2n1 (configuration not stated) | nt | nt | nt | i
CC(=O)NC(CCS(C)(=O)=O)C(=O)Nc1cc(Cl)ccc1Cl (configuration not stated) | i | i | i | i
Cc1ccc(NC(=O)c2cc(S(=O)(=O)N3CCOCC3)ccc2Cl)cc1S(=O)(=O)N1CCOCC1 | i | nt | nt | i
O=C(CN1CCN(c2ccc(Cl)cc2)CC1)NCc1ccccc1 | i | 86.4 | i | i
CSc1cnn(-c2ccccc2)c(=O)c1SC | i | i | i | i
